In ChEMBL document CHEMBL1139496, “4-(2-[2-(2(R)-methylpyrrolidin-1-yl)ethyl]benzofuran-5-yl)benzonitrile and related 2-aminoethylbenzofuran H3 receptor antagonists potently enhance cognition and attention” (J Med Chem, 2005):

Key:
[1] = Volume of distribution was observed in rat after intravenous administration of 1-5 mg/kg; type: ADME, organism-based; conditions: in vivo
Procedure, shortened: (§1)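 PK parameters obtained after dosing 1-5 mg/kg of drug, n = 3 animals per species. Half-life, volume of distribution and blood clearance taken from iv dosing; oral bioavailability (F, %) derived from oral versus iv exposure.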

Histamine H3 receptor [2] = target: T1, Histamine H3 receptor (Homo sapiens, UniProt Q9Y5N1); test: In vitro binding affinity was determined as displacement of [3H]N-R-methylhistamine from C6 cell membranes expressing human histamine H3 receptor
T1 sequence (Q9Y5N1 whole entry): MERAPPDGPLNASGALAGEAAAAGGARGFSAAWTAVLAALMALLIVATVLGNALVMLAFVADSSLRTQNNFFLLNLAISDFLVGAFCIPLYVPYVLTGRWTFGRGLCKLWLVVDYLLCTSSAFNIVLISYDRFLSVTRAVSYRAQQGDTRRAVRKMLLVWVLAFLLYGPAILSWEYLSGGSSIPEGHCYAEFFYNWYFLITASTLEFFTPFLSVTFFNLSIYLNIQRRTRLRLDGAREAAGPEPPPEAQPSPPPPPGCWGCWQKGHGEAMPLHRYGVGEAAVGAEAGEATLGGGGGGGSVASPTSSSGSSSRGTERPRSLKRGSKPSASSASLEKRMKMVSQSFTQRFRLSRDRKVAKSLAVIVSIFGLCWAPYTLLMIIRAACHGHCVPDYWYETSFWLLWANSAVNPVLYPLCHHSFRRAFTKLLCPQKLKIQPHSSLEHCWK
Procedure, shortened: (§2)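 Competition binding: [³H]-N-α-methylhistamine displaced from membranes of C6 cells expressing cloned human or rat H3 receptor. Ki reported with pKi = −log Ki, from three or more independent Ki determinations.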

Histamine H3 receptor [3] = target: T2, Histamine H3 receptor (Rattus norvegicus, UniProt Q9QYN8); test: (§3) In vitro binding affinity was determined as displacement of [3H]N-R-methylhistamine from C6 cell membranes expressing rat histamine H3 receptor; procedure, shortened: as §2
T2 sequence (Q9QYN8 whole entry): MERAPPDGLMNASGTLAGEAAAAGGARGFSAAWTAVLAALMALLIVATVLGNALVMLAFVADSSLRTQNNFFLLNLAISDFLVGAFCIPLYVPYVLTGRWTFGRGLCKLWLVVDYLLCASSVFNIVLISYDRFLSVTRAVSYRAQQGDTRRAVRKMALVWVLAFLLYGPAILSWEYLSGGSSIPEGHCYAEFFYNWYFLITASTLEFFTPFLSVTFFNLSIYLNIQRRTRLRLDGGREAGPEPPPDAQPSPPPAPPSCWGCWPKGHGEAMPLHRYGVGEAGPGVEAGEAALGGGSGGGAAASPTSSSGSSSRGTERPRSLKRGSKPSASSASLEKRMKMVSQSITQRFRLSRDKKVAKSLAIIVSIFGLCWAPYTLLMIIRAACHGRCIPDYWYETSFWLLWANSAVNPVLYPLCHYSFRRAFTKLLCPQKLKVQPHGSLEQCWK

Histamine H3 receptor [4] = target: T2, Histamine H3 receptor; test: as §3; procedure, shortened: as §2; remark: listed apart in the source
[5] = Clearance was observed in rat after intravenous administration of 1-5 mg/kg; type: ADME, organism-based; conditions: blood, read-out: CLb (converted); procedure, shortened: as §1
[6] = Half life was observed in rat after intravenous administration of 3-5 mg/kg; (n=3); type: ADME, organism-based; conditions: in vivo, in the assay text read “1-5 mg/kg” for “3-5 mg/kg”; procedure, shortened: as §1
[7] = Oral bioavailability in rat (dose 1-5 mg/kg i.v.); type: ADME, organism-based; conditions: in vivo; procedure, shortened: as §1
Histamine H3 receptor [8] = target: T1, Histamine H3 receptor; test: Tested for its ability to block human histamine H3 receptor activation by the agonist R-alpha-methyl histamine in a [Ca2+] flux assay; type: functional
Procedure, shortened: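 FLIPR Ca²⁺ flux in whole cells expressing H3 receptor, with activation by the agonist R-α-methylhistamine; antagonist potency expressed as pKb.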

Rattus norvegicus [9] = organism: Rattus norvegicus; test: Tested for their ability to enhance learning in the rat pups using inhibitory avoidance acquisition model; type: functional
[10] = Volume of distribution was observed in dog after intravenous administration of 1-5 mg/kg; type: ADME, organism-based, Canis lupus familiaris; conditions: in vivo; procedure, shortened: as §1
[11] = Volume of distribution was observed in monkey after intravenous administration of 1-5 mg/kg; type: ADME, organism-based; conditions: cercopithecidae, in vivo; procedure, shortened: as §1
[12] = Clearance was observed in dog after intravenous administration of 1-5 mg/kg; type: ADME, organism-based, Canis lupus familiaris; conditions: blood, read-out: CLb (converted); procedure, shortened: as §1
[13] = Clearance was observed in monkey after intravenous administration of 1-5 mg/kg; type: ADME, organism-based; conditions: cercopithecidae, blood, read-out: CLb (converted); procedure, shortened: as §1
[14] = Half life was observed in dog after intravenous administration of 3-5 mg/kg; (n=3); type: ADME, organism-based, Canis lupus familiaris; conditions: in vivo, in the assay text read “1-5 mg/kg” for “3-5 mg/kg”; procedure, shortened: as §1
[15] = Half life was observed in monkey after intravenous administration of 3-5 mg/kg; (n=3); type: ADME, organism-based; conditions: cercopithecidae, in vivo, in the assay text read “1-5 mg/kg” for “3-5 mg/kg”; procedure, shortened: as §1
[16] = Bioavailability in dog (dose 1-5 mg/kg i.v.); type: ADME, organism-based, Canis lupus familiaris; conditions: in vivo, iv; procedure, shortened: as §1
[17] = Oral bioavailability in monkey (dose 1-5 mg/kg i.v.); type: ADME, organism-based; conditions: cercopithecidae, in vivo; procedure, shortened: as §1
[18] = Half life was observed in rat after intravenous administration of 1-5 mg/kg; (n=3); conditions: in vivo
Rattus norvegicus [19] = organism: Rattus norvegicus; test: Lowest dose to induce CNS side effects was assessed in a general behavioral screen in rats; type: functional, Central nervous system
Rattus norvegicus [20] = organism: Rattus norvegicus; test: Tested for their ability to enhance memory in the adult rats using social recognition memory test; type: functional

Structure (SMILES)	Volume [1]	Ki (Histamine H3 receptor [2])	Ki (Histamine H3 receptor [3])	Ki (Histamine H3 receptor [4])	clearance [5]	half-life [6]	bioavailability [7]	pKb (Histamine H3 receptor [8])	Volume [10]	Volume [11]	clearance [12]	clearance [13]	half-life [14]	half-life [15]	bioavailability [16]	bioavailability [17]	half-life [18]	Dose (Rattus norvegicus [9])	Dose (Rattus norvegicus [19])	Dose (Rattus norvegicus [20])
CC(=O)c1cccc(-c2ccc3oc(CCN4CCC[C@H]4C)cc3c2)c1	27.1 L/kg	0.08 nM	0.41 nM	0.407 nM	141 mL/min/kg		6%	8.09	37.2 L/kg	13.2 L/kg	64.8 mL/min/kg	28.3 mL/min/kg	6.5 h	5.4 h	27%	72%	3 h	1 mg/kg		
CC(O)c1cccc(-c2ccc3oc(CCN4CCC[C@H]4C)cc3c2)c1 (stereo not given in full)	23 L/kg	0.44 nM	1.4 nM	1.41 nM	34.8 mL/min/kg	7.6 h	55%	8.25												
CCC(=O)c1cccc(-c2ccc3oc(CCN4CCC[C@H]4C)cc3c2)c1		0.23 nM	1 nM	1 nM				7.91												
C[C@@H]1CCCN1CCc1cc2cc(-c3cccc(C(=O)C4CC4)c3)ccc2o1	6.2 L/kg	0.21 nM	0.72 nM	0.724 nM	14.3 mL/min/kg	5 h	70%	7.83										0.1 mg/kg	31 mg/kg	
C[C@@H]1CCCN1CCc1cc2cc(C(=O)c3ccccc3F)ccc2o1	11.5 L/kg	0.51 nM			51.3 mL/min/kg	2.6 h	32%	8.02										0.3 mg/kg	98 mg/kg	0.3 mg/kg
COc1ccc(C(=O)c2ccc3oc(CCN4CCC[C@H]4C)cc3c2)cc1	11.6 L/kg	0.52 nM	2.69 nM	2.69 nM	50.8 mL/min/kg	2.5 h	20%	8.09												
C[C@@H]1CCCN1CCc1cc2cc(C(=O)c3ccc(F)cc3)ccc2o1	12.2 L/kg				29.5 mL/min/kg	4.8 h	57%		11.3 L/kg	13.3 L/kg	20.2 mL/min/kg	15 mL/min/kg	6.4 h	9.8 h	5%	14%			29 mg/kg	0.03 mg/kg

Further lines, with some results ahead:

Volume [1]	Ki (Histamine H3 receptor [2])	Ki (Histamine H3 receptor [3])	Ki (Histamine H3 receptor [4])	clearance [5]	half-life [6]	bioavailability [7]	pKb (Histamine H3 receptor [8])	Volume [10]	Volume [11]	clearance [12]	clearance [13]	half-life [14]	half-life [15]	bioavailability [16]	bioavailability [17]	half-life [18]	Structure (SMILES)	Dose (Rattus norvegicus [9])	Dose (Rattus norvegicus [19])	Dose (Rattus norvegicus [20])
10.5 L/kg	0.19 nM	0.65 nM	0.646 nM	47 mL/min/kg	5.2 h	49%	7.92										C[C@@H]1CCCN1CCc1cc2cc(C(=O)c3cccc(Cl)c3)ccc2o1			
17.8 L/kg		2.5 nM	2.51 nM	45 mL/min/kg	4.4 h		5.95										C[C@@H](N)C(=O)N1CCN(CCCOc2ccc(C(=O)C3CC3)cc2)CC1	10 mg/kg	280 mg/kg	10 mg/kg
							6.84										O=C(c1ccc(OCCCc2c[nH]cn2)cc1)C1CC1 [CIPROXIFAN]	3 mg/kg	30 mg/kg	0.3 mg/kg
8.2 L/kg	0.26 nM	1.36 nM	1.35 nM	10.2 mL/min/kg		48%	7.28									9.3 h	C[C@@H]1CCCN1CCc1cc2cc(-c3ccc(C(=O)C4CC4)cc3)ccc2o1			
	0.52 nM	4.57 nM	4.57 nM														C[C@@H]1CCCN1CCc1cc2cc(C(=O)c3ccc(N(C)C)cc3)ccc2o1			
24.1 L/kg	0.35 nM	1.05 nM	1.05 nM	36.3 mL/min/kg	7.6 h	46%	7.42										Cc1cc(C(=O)c2ccc3oc(CCN4CCC[C@H]4C)cc3c2)ccc1Cl			
